From PubChem
m5-HT2A agonist – mouse Htr2a agonists via beta-arrestin recruitment, primary screen, cell-based, luminescence. 360,000 compounds, 0.66% hits. activation, % at 7.6 µM. CHO-K1 mHTR2A beta-arrestin complementation; percent of 30 µM serotonin response. 5-hydroxytryptamine receptor 2A (Mus musculus), P35363;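 active = activation above a run cutoff, the mean activation of all tested compounds plus 3 SD, cut at about 14% in these data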
Arrestin-AP2 inh – inhibitors of beta-arrestin/AP2 binding, primary screen, biochemical, GPCR trafficking, flow cytometry; beta-arrestin 1 C-terminal peptide binding to AP2 beta2-adaptin appendage (human); FITC-arrestin peptide / GST-AP2 beads; AP2 beta2 appendage carries R879A mutation; inhibition, % at 10 µM; 340,000 compounds, 0.31% hits;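 active = inhibition above a set limit, near 3 SD of compounds lacking own fluorescence, cut at about 54% in these data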
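Material – GST-tagged AP2 beta2-adaptin appendage (R879A) on 4 µm glutathione beads · Probe or stimulus – fluorescein-tagged arrestin peptide at 50 nM final · Timing – 12 min plus 1 h, RT · Detection – bead flow cytometry, FITC channel · Read-out basis – inhibition as reduced fluorescein signal on beads, percent · Medium – PBS plus Tween 20 (0.05%) and BSA (0.1%)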
CendR NRP1 mod – modulators of CendR peptide binding to NRP-1, primary screen, biochemical, fluorescence polarization, uHTS; Neuropilin-1 (Homo sapiens), O14786; FAM-RPARPAR peptide binding to NRP-1; inhibition, % at 25 µM; 360,000 compounds, 0.85% hits;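 active = inhibition or corrected inhibition above about 18%, plus a signal ratio from 0.5 to 1.5, limit read from the data, passing the limit was not always enough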
HGIII-sPLA2 inh – human group III sPLA2 inhibitors, primary screen, biochemical, QFRET, BODIPY PC-A2 liposome substrate; Group 3 secretory phospholipase A2 (Homo sapiens), Q9NZ20; QFRET BODIPY PC-A2 liposome hydrolysis, fluorescence; inhibition, % at 12.2 µM; 370,000 compounds, 0.56% hits;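 active = inhibition above mean plus 3 SD of compounds lying within the high and low control bounds, cut at about 19% in these data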
Target sequence (Q9NZ20 whole entry, looked up): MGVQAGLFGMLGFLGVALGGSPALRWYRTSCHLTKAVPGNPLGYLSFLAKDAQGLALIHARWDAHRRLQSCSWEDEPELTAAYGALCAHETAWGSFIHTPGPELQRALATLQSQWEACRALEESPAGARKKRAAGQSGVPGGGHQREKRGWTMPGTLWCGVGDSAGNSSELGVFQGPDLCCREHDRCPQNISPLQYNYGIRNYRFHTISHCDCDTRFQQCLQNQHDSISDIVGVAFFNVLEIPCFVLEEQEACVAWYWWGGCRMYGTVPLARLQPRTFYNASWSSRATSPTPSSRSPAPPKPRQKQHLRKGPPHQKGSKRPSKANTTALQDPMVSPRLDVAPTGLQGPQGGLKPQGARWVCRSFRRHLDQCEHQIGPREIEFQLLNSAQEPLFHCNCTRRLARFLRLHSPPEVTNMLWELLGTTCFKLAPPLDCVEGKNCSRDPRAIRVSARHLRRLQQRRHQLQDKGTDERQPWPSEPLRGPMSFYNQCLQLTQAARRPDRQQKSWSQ
Hep lipid drop – inhibitors of hepatocyte lipid droplet formation, primary screen, imaging, high-throughput imaging, BODIPY stain; 240,000 compounds, 0.4% hits; inhibition, % at 6.5 µM; AML12 mouse hepatocytes, oleate lipid droplets;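 active = lipid droplet intensity inhibited by at least 50%, with more than 500 cells counted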
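Material – AML12 mouse liver cells · Also added – oleate loading, 100 µM · Compound dosing – 6.5 µM single-point dosing · Times – overnight treatment with compound plus oleate · Measured by – fluorescence imaging, 20x objective, two fields per well · Read-out – percent inhibition of filter-corrected integrated lipid droplet intensity per well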
M18AAP inhibitor – PfM18AAP inhibitors, malaria aminopeptidase, primary screen, biochemical, QFRET, recombinant enzyme; M18 aspartyl aminopeptidase (Plasmodium falciparum 3D7); H-Glu-NHMec fluorogenic cleavage; inhibition, % at 7.35 µM; 290,000 compounds, 1.2% hits; AID 1822, 2009;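 active = inhibition above the campaign mean inhibition over all tested compounds plus 3 SD, cut at about 28% in these data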
MOR ag counter – OPRM1 agonists via beta-arrestin recruitment, confirmation, counter-screen for mouse HTR2A agonist project, cell-based, luminescence, single concentration. shares compounds with m5-HT2A agonist. U2OS OPRM1 beta-arrestin PathHunter; DMSO 0%, DAMGO 9.3 µM 100%. activation, % at 9.3 µM. 2,300 compounds, 5.3% hits;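 active = mean activation above the mean of DMSO-only wells plus 3 SD, cut at about 0.5% in these data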
HTR2A ag conf – mouse HTR2A agonists, beta-arrestin recruitment, confirmation, cell-based, luminescence, CHO-K1 PathHunter, triplicate. shares compounds with m5-HT2A agonist. activation, % at 7.6 µM. DMSO 0%, 30 µM serotonin 100%. 2,300 compounds, 19% hits. AID 624381, 2012;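 active = mean activation across triplicates above the hit threshold derived in the original primary screen, cut at about 15% in these data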
sPLA2 confirm – human group III sPLA2 inhibitors, confirmation, biochemical, QFRET, triplicate | shares compounds with HGIII-sPLA2 inh | recombinant hGIII-sPLA2, BODIPY PC-A2 QFRET fluorescence | inhibition, % at 12.2 µM | 2,000 compounds, 34% hits | AID 743280, 2014;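 active = mean inhibition across triplicates above the hit cutoff set in the earlier primary screen, cut at about 19% in these data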
BODIPY interf – 535nm fluorescence optical interference, confirmation, artefact control for HGIII-sPLA2 inhibitor project, biochemical, QFRET; BODIPY FL product fluorescence interference; inhibition, % at 12.2 µM; 2,000 compounds, 8.5% hits; AID 743282, 2014; shares compounds with HGIII-sPLA2 inh;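 active = average inhibition above the solvent-only control mean plus 3 SD, cut at about 6% in these data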
535nm interf DR – 535nm fluorescence optical interference, dose response, artefact control for HGIII-sPLA2 inhibitor project, biochemical, QFRET | shares compounds with HGIII-sPLA2 inh | BODIPY FL product fluorescence interference, cell-free | IC50, µM | 240 tested, under 10 active | AID 743455, 2014;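 active = IC50 at or below 10 µM; inactive = IC50 above 10 µM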
Numbers stand for hits; i = inactive; nt = not tested or not shown; ! = a repeat was not active. Compounds with a hit are over-represented: about 3.3% of the library has one in this group of screens.

SMILES	m5-HT2A agonist	Arrestin-AP2 inh	CendR NRP1 mod	HGIII-sPLA2 inh	Hep lipid drop	M18AAP inhibitor	sPLA2 confirm	BODIPY interf	others
Cc1cccc(N=Nc2ccc(N(C)C)cc2)c1	i	i	i	20	i	i	27	i
CCC(C)N1C(=O)/C(=C\c2cc3c4c(c2)CCCN4CCC3)C(=O)NC1=S (stereo unspecified)	i	i	i	22	i	i	33	i	535nm interf DR=i
COc1ccc(CCNCc2c(OC)ccc3ccccc23)cc1	i	i	i	i	i	i	nt	nt
CN(C)c1ccc(/C=C/[N+](=O)[O-])cc1	i	i	i	23	i	31	i	i
CCOc1ccccc1NC(=O)N1CCC2(CC1)OCCO2	i	i	i	i	i	i	nt	nt
COc1ccc2[nH]cc(CCN)c2c1	52	i	i	i	i	i	nt	nt	MOR ag counter=i;HTR2A ag conf=28
C=CCCC1(CC)C(=O)NC(=S)NC1=O	i	i	i	i	nt	nt	nt	nt
COc1ccccc1CCNC1CCCC(C)C1 (stereo unspecified)	i	i	i	23	i	i	i	i
Nc1cncc(C(=O)O)c1	i	i	i	21!	i	i	i	i
NNCc1ccccc1	i	i	i	20!	nt	nt	i	i
CCCCn1c(=O)c(C(=O)NCc2ccco2)c(O)c2ccccc21	i	i	i	i	i	i	nt	nt
C/C(=N\N1CCN(C)CC1)c1c(O)[nH]c(=O)[nH]c1=O	i	i	i	20	i	i	i	i
O=C1CCCN1C(=O)c1cncc(Br)c1	i	i	i	i	i	i	nt	nt
CCCCCCCCCOc1ccc2[nH]cc(CCN)c2c1	nt	nt	nt	nt	i	i	nt	nt
CCOP(=O)(OCC)C(O)c1ccc(Br)cc1 (stereo unspecified)	i	i	i	nt	i	i	nt	nt
CC(=O)N1CCC(N2CCCC(C(=O)c3cccc(Cl)c3)C2)CC1 (stereo unspecified)	35.5	i	i	i	i	i	nt	nt	MOR ag counter=i;HTR2A ag conf=85.8
O=C(/C=C/c1ccc2c(c1)OCO2)c1c(O)n(CCC2=CCCCC2)c(=O)[nH]c1=O	i	i	i	i	i	i	nt	nt
COc1ccc2c(c1OC)C(=O)OC2c1c(O)n(Cc2ccc(F)cc2)c(=O)[nH]c1=O (stereo unspecified)	i	i	i	i	i	i	nt	nt
O=c1[nH]c(O)c(/C=C2/C=CC(c3cc(Cl)ccc3Cl)=N2)c(=O)[nH]1	i	i	i	20	i	i	i	i
COc1ccccc1-n1c(-c2cccs2)nc2ccccc2c1=O	i	i	i	i	i	i	nt	nt
COc1ccc(OC)c(-n2c(O)c(C=Nc3c(C)n(C)n(-c4ccccc4)c3=O)c(=O)[nH]c2=S)c1	i	i	i	i	i	i	nt	nt
CCCCn1c(=O)c(C(=O)Nc2ncccc2C)c(O)c2ccccc21	i	i	i	20	i	i	i	i
c1ccc(CNC2CCCCCCC2)cc1 (tested in a mixture with another compound)	i	i	i	i	nt	nt	nt	nt
CCn1c(=O)cc(SCC(=O)N2CCC3(CC2)OCCO3)c2ccccc21	i	i	i	i	nt	i	nt	nt
COc1cc(CC(C)N)c(OC)cc1I (stereo unspecified)	70	i	i	24!	nt	nt	i	i	MOR ag counter=i;HTR2A ag conf=39
SMILES	m5-HT2A agonist	Arrestin-AP2 inh	CendR NRP1 mod	HGIII-sPLA2 inh	Hep lipid drop	M18AAP inhibitor	sPLA2 confirm	BODIPY interf	others
CC[C@H](C)[C@@H]1NC(=O)CNC(=O)c2csc(n2)[C@H](C(C)(C)O)OC(=O)C(C)(C)[C@H](CCCC(C)(Cl)Cl)OC(=O)c2csc1n2	15	nt	i	i	nt	nt	nt	nt	MOR ag counter=i;HTR2A ag conf=i
NC1CCc2cc(O)c(O)cc2C1 (stereo unspecified)	58	i	i	i	nt	nt	nt	nt	MOR ag counter=i;HTR2A ag conf=153
O=C(O)c1ccc(-[n+]2c(-c3ccccc3)cc(-c3ccccc3)cc2-c2ccccc2)cc1	i	i	i	i	nt	nt	nt	nt
Clc1ccc(OCC#CCN2CCCCCC2)cc1	i	i	i	i	i	i	nt	nt
COc1ccccc1CCNC1CCCCCC1	i	i	i	i	i	i	nt	nt
N#Cc1c(Br)n(C2OC(CO)C(O)C2O)c2ncnc(N)c12 (stereo unspecified)	50.9	i	i	i	nt	nt	nt	nt	MOR ag counter=i;HTR2A ag conf=100.1
CCCCCCC(C)(C)c1ccc([C@@H]2C[C@H](O)CC[C@H]2CCCO)c(O)c1	29.2	i	i	i	nt	nt	nt	nt	MOR ag counter=0.8;HTR2A ag conf=22.6
CCOC(=O)c1ccc(NC(=O)N2C[C@@H]3C[C@@H](C2)c2cccc(=O)n2C3)cc1	25	i	i	i	i	i	nt	nt	MOR ag counter=i;HTR2A ag conf=i
CCCC(C)n1[nH]c(=O)c2c1NC(=O)CSC2c1ccccc1 (stereo unspecified)	i	i	i	i	i	i	nt	nt
CCCOC(=O)c1ccc(-[n+]2c(-c3ccccc3)cc(-c3ccccc3)cc2-c2ccccc2)cc1	i	i	i	26	nt	nt	i	i
